In ChEMBL document CHEMBL1142730, “Design of HIV-1 protease inhibitors active on multidrug-resistant virus” (J Med Chem, 2005):
In brackets after ≈: the same amount, converted by molar mass.

Columns and labels:
[1] = test system: Human immunodeficiency virus 1; assay: Protease inhibitory activity against HIV-1 r13025 mutant strain was determined; format: functional, organism-based
[2] = test system: Human immunodeficiency virus 1; assay: Toxicity value against wild type HIV-1 IIIB was determined; format: functional
Outline: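 MT4 cells (150 000 cells/mL) mock-infected, run in parallel with HIV-infected cultures over an identical compound concentration range. Incubated 3 days at 37 °C, 5% CO₂. Reduced expression of the […] GFP reporter serves as the toxicity marker.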

[3] = test system: Human immunodeficiency virus 1; assay: Protease inhibitory activity against wild type HIV-1 IIIB was determined; format: functional, organism-based
[4] = test system: Human immunodeficiency virus 1; assay: Protease inhibitory activity against HIV-1 r13363 mutant strain was determined; format: functional, organism-based
[5] = test system: Human immunodeficiency virus 1; assay: Protease inhibitory activity against HIV-1 r13034 mutant strain was determined; format: functional, organism-based
[6] = test system: Human immunodeficiency virus 1; assay: Protease inhibitory activity against HIV-1 GSS004421 mutant strain was determined; format: functional, organism-based
[7] = In vitro solubility at was determined; pH=5; format: ADME
Outline: (§1)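 Aqueous solubility measured at pH 5 and pH 7, expressed in […].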

[8] = test system: Caco-2; assay: In vitro increase in apparent permeability from basolateral to apical was determined in Caco-2 (human colon carcinoma) cells; format: functional, cell-based
Outline: (§2)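 Caco-2 monolayer apparent permeability measured apical-to-basolateral and basolateral-to-apical; reported as Papp in cm/s (×10⁶).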

[9] = In vitro solubility at was determined; pH=7; format: ADME; outline: as §1
[10] = species on record: Rattus norvegicus; assay: In vitro metabolic stability value after 30 min of incubation with liver microsomes of rat was determined; format: functional; details: Microsome
Outline: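 Compound at 10 µM incubated at 37 °C with dog, human or rat liver microsomes. Residual parent compound quantified directly by LC-MS. Value is percent parent remaining after 30 min.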

[11] = test system: Caco-2; assay: In vitro increase in apparent permeability from apical to basolateral was determined in Caco-2 (human colon carcinoma) cells; format: functional, cell-based; outline: as §2

| Structure (SMILES) | pEC50 [1] | pCC50 [2] | EC50 [3] [nM] | pEC50 [4] | pEC50 [5] | pEC50 [6] | solubility [7] [µg/mL] | Papp [8] [cm/s] | solubility [9] [µg/mL] | Metabolic stability [10] [%] | Papp [11] [cm/s] |
| --- | --- | --- | --- | --- | --- | --- | --- | --- | --- | --- | --- |
| Cc1cccc(C)c1OCC(=O)N[C@@H](Cc1ccccc1)[C@@H](O)C[C@H](Cc1ccccc1)NC(=O)[C@H](C(C)C)N1CCCNC1=O [LOPINAVIR] | 7.84 | 4.95 | 9.77 | 6.28 | 6.59 | 6.02 |  |  |  |  |  |
| CC(C)CN(C[C@@H](O)[C@H](Cc1ccccc1)NC(=O)O[C@H]1CO[C@H]2OCC[C@H]21)S(=O)(=O)c1ccc2nc(N(C)CCN3CCCC3)sc2c1 | 6.5 | 4.52 | 5.62 | 5.64 | 6.85 | 6.29 |  |  |  |  |  |
| CC(C)CN(C[C@@H](O)[C@H](Cc1ccccc1)NC(=O)O[C@H]1CO[C@H]2OCC[C@H]21)S(=O)(=O)c1ccc2ncsc2c1 | 7.83 | < 4.49 | 1.1 | 6.57 | 8.11 | 7.78 |  |  |  |  |  |
| CC(C)(C)NC(=O)[C@@H]1C[C@@H]2CCCC[C@@H]2CN1C[C@@H](O)[C@H](Cc1ccccc1)NC(=O)[C@H](CC(N)=O)NC(=O)c1ccc2ccccc2n1 | 6.83 | 4.68 | 26.3 | 7.54 | 5.91 | 6.3 |  |  |  |  |  |
| CC(C)CN(C[C@@H](O)[C@H](Cc1ccccc1)NC(=O)O[C@H]1CO[C@H]2OCC[C@H]21)S(=O)(=O)c1ccc2nc(NCCN3CCCC3)oc2c1 | 7.12 | 4.49 | 26.3 | 6.88 | 7.48 | 7.21 |  |  |  |  |  |
| CNCCNc1nc2ccc(S(=O)(=O)N(CC(C)C)C[C@@H](O)[C@H](Cc3ccccc3)NC(=O)O[C@H]3CO[C@H]4OCC[C@H]43)cc2s1 | 6.49 | < 4.49 | 209 | 6.11 | 6.43 | 6.5 |  |  |  |  |  |
| CCC[C@@]1(CCc2ccccc2)CC(O)=C([C@H](CC)c2cccc(NS(=O)(=O)c3ccc(C(F)(F)F)cn3)c2)C(=O)O1 | 5.74 | < 4.49 | 501 | 6.15 |  | 6.73 |  |  |  |  |  |
| CC(C)CN(C[C@@H](O)[C@H](Cc1ccccc1)NC(=O)O[C@H]1CO[C@H]2OCC[C@H]21)S(=O)(=O)c1ccc2nc(NCCN(C)C)oc2c1 | 6.87 | < 4.49 | 81.3 | 6.7 | 7.61 | 6.81 |  |  |  |  |  |
| CC(C)(C)NC(=O)[C@@H]1CN(Cc2cccnc2)CCN1C[C@@H](O)C[C@@H](Cc1ccccc1)C(=O)N[C@H]1c2ccccc2C[C@H]1O.O | 5.97 | < 4.49 | 39.8 | 6.39 | 5.9 | 6.47 |  |  |  |  |  |
| Cc1c(O)cccc1C(=O)N[C@@H](CSc1ccccc1)[C@H](O)CN1C[C@H]2CCCC[C@H]2C[C@H]1C(=O)NC(C)(C)C | 5.31 | 4.75 | 70.8 | 5.82 | 5.9 | 6.28 |  |  |  |  |  |
| CC(C)CN(C[C@@H](O)[C@H](Cc1ccccc1)NC(=O)O[C@H]1CO[C@H]2OCC[C@H]21)S(=O)(=O)c1ccc2nc(NCCCN(C)C)sc2c1 | 7.69 | 4.73 | 57.5 | 7.53 | 8.17 | 7.72 |  |  |  |  |  |
| CC(C)CN(C[C@@H](O)[C@H](Cc1ccccc1)NC(=O)O[C@H]1CO[C@H]2OCC[C@H]21)S(=O)(=O)c1ccc2nc(N)sc2c1 | 8.51 | 4.77 | 9.12 | 7.9 | 8.42 | 8.59 | < 10 | 2.73e-05 | < 10 | 77 | 9.9e-06 |
| CC(C)c1nc(CN(C)C(=O)N[C@H](C(=O)N[C@@H](Cc2ccccc2)C[C@H](O)[C@H](Cc2ccccc2)NC(=O)OCc2cncs2)C(C)C)cs1 [RITONAVIR] | 5.99 | 4.53 | 64.6 | 4.89 | 5.3 | 4.97 |  |  |  |  |  |
| CC(C)CN(C[C@@H](O)[C@H](Cc1ccccc1)NC(=O)O[C@H]1CO[C@H]2OCC[C@H]21)S(=O)(=O)c1ccc2nc(N(C)C)sc2c1 | 7.31 | < 4.49 | 3.47 | 5.36 |  | 6.59 |  |  |  |  |  |
| CC(C)CN(C[C@@H](O)[C@H](Cc1ccccc1)NC(=O)O[C@H]1CO[C@H]2OCC[C@H]21)S(=O)(=O)c1ccc2nc(N(C)CCN3CCCC3)oc2c1 | 6.65 | < 4.49 | 33.1 | 5.85 | 6.73 | 6.55 |  |  |  |  |  |
| COC(=O)N[C@H](C(=O)N[C@@H](Cc1ccccc1)[C@@H](O)CN(Cc1ccc(-c2ccccn2)cc1)NC(=O)[C@@H](NC(=O)OC)C(C)(C)C)C(C)(C)C [ATAZANAVIR] | 5.78 | 4.53 | 15.1 | 7.23 |  | 7.32 |  |  |  |  |  |
| CC(C)CN(C[C@@H](O)[C@H](Cc1ccccc1)NC(=O)OC1CCOC1)S(=O)(=O)c1ccc(N)cc1 (single isomer, unassigned) | 6.43 | < 4.49 | 43.7 | 4.95 | 6.01 | 5.75 |  |  |  |  |  |
| CC(C)CN(C[C@@H](O)[C@H](Cc1ccccc1)NC(=O)O[C@H]1CO[C@H]2OCC[C@H]21)S(=O)(=O)c1ccc2nc(N(C)CCCN3CCCC3)sc2c1 | 6.16 | 4.58 | 24 | 5.52 | 7.36 | 6.81 |  |  |  |  |  |
| CC(C)CN(C[C@@H](O)[C@H](Cc1ccccc1)NC(=O)O[C@H]1CO[C@H]2OCC[C@H]21)S(=O)(=O)c1ccc2nc(NCCN(C)C)sc2c1 | 7.84 | < 4.49 | 11.2 | 7.67 | 8.09 | 7.9 | 410 (≈ 607 µM) | 2.66e-05 | 40 (≈ 59.2 µM) | 19 | 6.1e-06 |
| CC(C)CN(C[C@@H](O)[C@H](Cc1ccccc1)NC(=O)O[C@H]1CO[C@H]2OCC[C@H]21)S(=O)(=O)c1ccc2nc(N(C)C)oc2c1 | 6.66 | < 4.49 | 4.17 | 5.38 | 6.92 | 6.58 |  |  |  |  |  |
| CC(C)CN(C[C@@H](O)[C@H](Cc1ccccc1)NC(=O)O[C@H]1CO[C@H]2OCC[C@H]21)S(=O)(=O)c1ccc2nc(N(C)CCCN3CCCC3)oc2c1 | 6.63 | < 4.49 | 69.2 | 5.22 | 6.34 | 6.22 |  |  |  |  |  |
| CNc1nc2ccc(S(=O)(=O)N(CC(C)C)C[C@@H](O)[C@H](Cc3ccccc3)NC(=O)O[C@H]3CO[C@H]4OCC[C@H]43)cc2s1 | 8.81 | < 4.49 | 0.912 | 7.81 | 8.81 | 8.59 | < 10 | 1.42e-05 | < 10 | 72 | 1.93e-05 |
